Compounds with a hit are over-represented: about 2.3% of the library has one in this group of screens.
TRPC4 inh: inhibitors of mouse TRPC4 channel | Q9QUQ5 | HEK293 TRPC4beta/mu-opioid, DAMGO-evoked Fluo4 calcium flux; active compounds read low | B-score at 10 µM | 300,000 compounds, 0.39% hits | AID 2247;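 active = B-score over 3 SD under the library average, no early fluorescence shift, positive overall ratio signal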
Target sequence (Q9QUQ5 whole entry, looked up): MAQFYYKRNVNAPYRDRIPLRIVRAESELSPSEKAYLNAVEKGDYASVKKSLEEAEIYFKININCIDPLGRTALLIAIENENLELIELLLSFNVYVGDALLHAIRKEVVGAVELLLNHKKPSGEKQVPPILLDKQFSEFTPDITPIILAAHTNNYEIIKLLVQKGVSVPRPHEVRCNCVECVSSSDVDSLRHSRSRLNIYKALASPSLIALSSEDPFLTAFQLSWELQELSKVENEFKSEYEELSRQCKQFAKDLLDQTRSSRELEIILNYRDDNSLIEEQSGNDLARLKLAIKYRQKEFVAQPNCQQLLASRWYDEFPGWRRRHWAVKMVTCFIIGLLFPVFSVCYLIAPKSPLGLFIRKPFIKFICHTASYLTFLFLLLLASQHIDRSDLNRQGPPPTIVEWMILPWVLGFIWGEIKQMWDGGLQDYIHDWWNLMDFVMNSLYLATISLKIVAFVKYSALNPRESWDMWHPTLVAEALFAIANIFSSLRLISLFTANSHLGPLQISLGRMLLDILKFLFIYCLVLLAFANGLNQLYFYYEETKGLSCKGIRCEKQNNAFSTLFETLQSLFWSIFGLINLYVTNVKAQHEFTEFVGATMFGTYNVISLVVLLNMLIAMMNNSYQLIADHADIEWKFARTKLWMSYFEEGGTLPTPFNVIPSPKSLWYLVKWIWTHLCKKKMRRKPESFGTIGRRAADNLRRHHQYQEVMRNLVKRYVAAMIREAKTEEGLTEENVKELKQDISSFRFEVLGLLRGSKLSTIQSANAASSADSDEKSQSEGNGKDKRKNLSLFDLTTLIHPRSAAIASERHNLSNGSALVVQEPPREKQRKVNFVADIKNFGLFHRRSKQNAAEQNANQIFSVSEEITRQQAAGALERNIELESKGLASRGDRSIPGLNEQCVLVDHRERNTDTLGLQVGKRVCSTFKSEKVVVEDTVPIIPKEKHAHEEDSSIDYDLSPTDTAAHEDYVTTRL
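System: stable TRPC4beta/mu-opioid receptor HEK293 cells; Dosing: single-point compound dosing; Measured by: Fluo4 Ca2+ flux fluorescence; Read-out basis: per-well B score of integrated baseline-normalized Fluo4 ratio.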
TRPC4 agonist: opens the mouse TRPC4 cation channel. Q9QUQ5. HEK293 TRPC4beta/mu-opioid, Fluo4 calcium fluorescence; active compounds read high. B-score at 10 µM. 310,000 compounds, 0.49% hits. AID 2237;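 active = B-score above 5 SD of library B-scores, and initial fluorescence ratio not above library mean plus 5 SD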;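 also: positive B-score marks a calcium rise read as TRPC4 activation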
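system = HEK293 cells stably co-expressing mouse TRPC4beta and mu-opioid receptor | schedule = Fluo4 dye loading 45 min at room temperature, 110 s recording | measure = B-scored integrated calcium fluorescence ratio | signal = Fluo4 calcium-sensitive dye fluorescence, kinetic, 1 Hz baseline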
TRPC6 activator: activators of mouse TRPC6 channel; HEK293-TRPC6 membrane potential dye fluorescence; active compounds read high; B-score at 10 µM; AID 2550; Q61143; 310,000 compounds, 0.13% hits;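 active = B-score of the integrated fluorescence ratio above library mean plus 3 SD, and starting fluorescence ratio within library mean plus 5 SD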;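 also: higher score means more depolarization so channel activation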
TRPC4 potent: allosterically enhances the mouse TRPC4 cation channel. B-score at 10 µM. 310,000 compounds, 0.42% hits. Q9QUQ5. HEK293 TRPC4beta/mu-opioid, DAMGO EC20, Fluo-4 Ca2+ flux; active compounds read high;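 active = B-score of calcium response area above 5 SD of library B-scores, with initial fluorescence ratio within 5 SD of library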;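 also: B-score of integrated fluorescence ratio over time as area under calcium response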
TRPC6 inhibitor: mouse TRPC6 channel inhibition; HEK293-TRPC6, membrane potential dye, ACh-evoked depolarization; active compounds read low; B-score at 10 µM; 310,000 compounds, 1.1% hits; AID 2553;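 active = B-score under library mean minus 3 SD, initial fluorescence not abnormally high, positive integrated signal ratio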;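 also: B-score derived from integrated fluorescence ratio over the kinetic read; more negative B-score means stronger inhibition of depolarization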
TRPC4 spec 2: mouse TRPC4 off-target activity of TRPC6 inhibitors, second screen; shares compounds with TRPC6 inhibitor; HEK293 TRPC4/MOR, membrane potential dye fluorescence; channel activated by saturating DAMGO dose; inhibition, % at 10 µM; 920 compounds, 42% hits;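 active = compounds whose fluorescence signal differed from control wells by over 3 SD, either direction, in both duplicate plates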
TRPC4 spec: tests whether TRPC6 inhibitors also affect mouse TRPC4; shares compounds with TRPC6 inhibitor; HEK293 TRPC4/mu-opioid, membrane potential fluorescence; activity change, negative = inhibition, % at 10 µM; 920 compounds, 61% hits; AID 2777;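 active = rise or fall in signal beyond 3 SD of buffer-only wells in both replicate plates, either sign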;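 also: integrated kinetic ratio of fluorescence range over baseline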
HEK293 MPD ctr 2-1: second check of TRPC6 inhibitor effects in parental HEK293 cells. shares compounds with TRPC6 inhibitor. parental HEK293 membrane potential dye fluorescence; maximal acetylcholine challenge after compound addition. signal change vs control, % at 10 µM. 920 compounds, 31% hits. AID 2779;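 active = membrane potential signal moving either way by over 3 SD of the maximum-effect control, in both duplicate plates, meaning non-specific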
HEK293 MPD ctr-1: parental HEK293 nonspecific activity of TRPC6 inhibitors. shares compounds with TRPC6 inhibitor. parental HEK293 membrane potential dye fluorescence. membrane potential signal change, % at 10 µM. 920 compounds, 60% hits;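 active = membrane potential signal shifting up or down by more than 3 SD of buffer-only wells, on both duplicate plates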
HEK293 MPD ctr-2: parental HEK293 nonspecific activity of TRPC6 modulators | membrane potential signal change, % at 10 µM | 2,400 compounds, 51% hits | shares compounds with TRPC6 inhibitor | AID 488924 | membrane potential dye fluorescence;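 active = membrane potential signal moves up or down beyond 5 SD from buffer-only wells, on both duplicate plates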
HEK293 MPD ctr 2-2: second counter-screen for TRPC6 modulators: effect in parental HEK293 cells; membrane potential dye fluorescence; after compound, maximal acetylcholine stimulation; 2,400 compounds, 14% hits; inhibition, % at 10 µM; AID 488926; shares compounds with TRPC6 inhibitor;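 active = membrane potential signal drops by more than 5 SD from the mean control signal, in both duplicate plates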;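 also: plate controls were acetylcholine ECmax control wells for no effect and buffer only wells for full effect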
TRPC4/MOR mod: tests whether TRPC6 modulators also affect mouse TRPC4 | shares compounds with TRPC6 inhibitor | HEK293 TRPC4/mu-opioid, membrane potential fluorescence | percent change from control (negative = decrease, positive = increase), % at 10 µM | 2,400 compounds, 69% hits | AID 488927;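 active = membrane potential signal moved up or down beyond 5 SD of buffer control wells, in both duplicate plates, actives on both sides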;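 also: plate controls were assay buffer wells for no effect and DAMGO maximal-effect wells for full effect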
TRPC4 ctr inh 2: second selectivity test of TRPC6 modulators against mouse TRPC4; shares compounds with TRPC6 inhibitor; HEK293 TRPC4/mu-opioid, membrane potential dye fluorescence; stimulated with maximal-effect DAMGO; inhibition, % at 10 µM; 2,400 compounds, 55% hits;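 active = drop in membrane potential signal beyond 5 SD of the control wells in both duplicate plates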;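 also: TRPC4 counter screen for TRPC6 hits run under conditions tuned for TRPC6 not TRPC4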
TRPC6 block conf: confirmation of mouse TRPC6 inhibitors; shares compounds with TRPC6 inhibitor; HEK293-TRPC6, membrane potential dye, ACh-evoked depolarization; inhibition, % at 10 µM; 3,300 compounds, 43% hits; AID 488960;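 active = fluorescence ratio falls more than 5 SD below the full-stimulation control mean, in both duplicate runs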;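 also: integrated fluorescence ratio of peak minus minimum over baseline after agonist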
TRPC6 act conf: confirmation of mouse TRPC6 activators; shares compounds with TRPC6 inhibitor; HEK293-TRPC6 membrane potential dye fluorescence, FDSS; activation, % at 10 µM; 2,800 compounds, 11% hits;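 active = ratio signal rise beyond 5 SD above unstimulated control wells' mean, seen in both duplicate runs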;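 also: plate controls were buffer EC0 wells for no effect and acetylcholine ECmax response for full effect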
* hit, by the source's call; i = inactive; . = no result shown; + = active, no number.

SMILES | TRPC4 inh | TRPC4 agonist | TRPC6 activator | TRPC4 potent | TRPC6 inhibitor | HEK293 MPD ctr-2 | HEK293 MPD ctr 2-2 | TRPC4/MOR mod | TRPC4 ctr inh 2 | TRPC6 block conf | TRPC6 act conf | others
CC(C)(C)SCCNC(=O)CN(c1ccccc1)S(=O)(=O)c1ccccc1 | i | i | i | i | i | . | . | . | . | . | .
COc1ccc(-c2nc3ccc(C)cn3c2NCc2ccc3c(c2)OCO3)cc1 | i | i | i | i | i | . | . | . | . | . | .
Cc1ccc(-c2nc(C(=O)NCCCN(C)C)cc3c2[nH]c2ccccc23)cc1 | i | i | i | i | -9.8* | . | . | . | . | 78%* | i | TRPC4 spec 2=30%*;TRPC4 spec=-21%*;HEK293 MPD ctr 2-1=30%*;HEK293 MPD ctr-1=-255%*
CSc1ccc(C2Nc3cccc4cccc(c34)N2)cc1 | i | i | i | i | -7* | . | . | . | . | i | i | TRPC4 spec 2=i;TRPC4 spec=-11%*;HEK293 MPD ctr 2-1=i;HEK293 MPD ctr-1=-138%*
COC(=O)c1ccc(Oc2nc(C)cc(Oc3ccccc3)n2)cc1 | i | i | i | i | -7.8* | . | . | . | . | i | i | TRPC4 spec 2=i;TRPC4 spec=1.0%*;HEK293 MPD ctr 2-1=i;HEK293 MPD ctr-1=1.6%*
C=CCn1c(O)c(C2=c3ccccc3=NC2=O)sc1=Nc1ccc(O)cc1 | i | i | i | i | -8* | . | . | . | . | 55%* | i | TRPC4 spec 2=i;TRPC4 spec=-15%*;HEK293 MPD ctr 2-1=i;HEK293 MPD ctr-1=-138%*
COc1cc(/C=N/NC(=S)NCCN2CCOCC2)ccc1O | i | i | i | i | i | . | . | . | . | . | .
CC1(C)CC(=O)C=C(c2ccc3[nH]ccc3c2)C1 | i | i | i | i | i | . | . | . | . | . | .
O=C(NCc1ccccc1)C1CCCN(S(=O)(=O)c2cccc3nonc23)C1 (stereo unspecified) | i | i | i | i | i | . | . | . | . | . | .
CCc1ccc(CNC(=O)C2CCC(=O)N(CCc3ccc(Cl)cc3)C2)nc1 (stereo unspecified) | i | i | i | i | i | . | . | . | . | . | .
COCC1CCCN(C(=O)c2ccc3nc(Cc4cccc(Cl)c4)oc3c2)C1 (stereo unspecified) | i | i | i | i | i | . | . | . | . | . | .
Cc1ccc(C(=O)Nc2cccc(C(=O)N/N=C/c3ccc(F)cc3)c2)cc1 | i | i | i | i | -6* | i | i | i | i | i | i
COc1ccc(-c2[nH]ncc2CN2CCC(C(=O)c3ccc(F)cc3)CC2)cc1 | i | i | i | i | i | . | . | . | . | . | .
c1cc2c3c(cccc3c1)C(N1CCOCC1)=N2 | i | i | i | i | -6.8* | -198%* | i | -129%* | 84%* | 52%* | i
O=S(=O)(NCc1ccccn1)c1ccc2ccccc2c1 | i | i | i | i | i | . | . | . | . | . | .
COCCNC(=O)/C(C#N)=C/c1ccc(N2CCOCC2)o1 | i | i | i | i | i | . | . | . | . | . | .
O=C(COC(=O)c1cc[n+]([O-])cc1)Nc1ccc(Cl)cc1[N+](=O)[O-] | i | i | i | i | -6* | -168%* | i | -36%* | i | i | i
CCOC(=O)CNC(=S)N(Cc1ccco1)Cc1ccccc1Cl | i | i | i | i | -5.8* | i | i | 12%* | i | i | i
COc1ccccc1N1CCN(C2=Nc3cccc4cccc2c34)CC1 | i | i | i | i | -8.7* | -214%* | 79%* | -45%* | 84%* | 60%* | i
COc1ccccc1N1CCN(C2CCCCC2NS(=O)(=O)c2ccc(Cl)cc2)CC1 (stereo unspecified) | i | i | i | i | i | . | . | . | . | . | .
N=C(SC1CC(=O)N(c2ccc(F)cc2)C1=O)N1N=C(c2ccccc2)CC1c1ccccc1 (stereo unspecified) | i | i | i | i | -7.7* | . | . | . | . | i | i | TRPC4 spec 2=i;TRPC4 spec=i;HEK293 MPD ctr 2-1=i;HEK293 MPD ctr-1=i
COc1ccc(OC)c(Nc2c3ccccc3nc3ccccc23)c1 | -6* | i | i | i | -6* | -182%* | i | -30%* | 70%* | 53%* | i
CCOC(=O)N1CCC(NC(=O)CSCc2nc(-c3ccc(OCC)cc3)oc2C)CC1 | i | i | i | i | i | . | . | . | . | . | .
Cc1cc(C)n(-c2nc(SCCN(C)C)c3c4c(sc3n2)CCCC4)n1 | i | 95* | i | i | -6.1* | i | i | i | 72%* | 46%* | i
CN1CCN(c2ccc(Cl)cc2NC(=O)C2COc3ccccc3O2)CC1 (stereo unspecified) | i | i | i | i | i | . | . | . | . | . | .
